Screens (PubChem BioAssay)
A selection: hits, their analogues and other compounds. The true share with any hit is near 1.9%.
MT1-MMP act inh: blockers of MT1-MMP proenzyme processing, primary screen, HT1080 RFP-PRO-GFP cells, GFP/RFP fluorescence; AID 651647, 2012; GFP/RFP ratio fluorescence, overnight; percent of plate control window, DMSO zero; Matrix metalloproteinase-14 (Homo sapiens), P50281; hit rate 0.061% among 360,000; GFP/RFP ratio change, % at 20 µM;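 active means GFP/RFP ratio change of at least 30% with cell ATP level not reduced by more than half and red fluorescence within 50% of control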
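Assay system: RFP-PRO-GFP reporter HT1080 cells; read-out basis: GFP/RFP fluorescence ratio; benchmarks: DMSO wells and RFP-L50D-GFP cells; doses: 20 µM single dose, 1% DMSO; schedule: overnight cell settling, then overnight compound exposure, 37 °C, 5% CO2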
NR2E3 ag-1: inhibitors of NR2E3-RetCOR corepressor binding, primary screen, NR2E3 agonist project, biochemical, TR-FRET, GST-NR2E3, biotin-RetCOR; Photoreceptor-specific nuclear receptor (Homo sapiens), Q9Y5X4; 1536-well; inhibition of corepressor binding, % at 4.78 µM; hit rate 0.12% among 320,000;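 active means percent inhibition above the cutoff of mean plus 3 SD of all tested compounds, set per screening campaign, cut at about 20% in these data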;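 further: 0% = DMSO wells and 100% = biotin wells as full block of FRET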
Target sequence (Q9Y5X4 whole entry, looked up): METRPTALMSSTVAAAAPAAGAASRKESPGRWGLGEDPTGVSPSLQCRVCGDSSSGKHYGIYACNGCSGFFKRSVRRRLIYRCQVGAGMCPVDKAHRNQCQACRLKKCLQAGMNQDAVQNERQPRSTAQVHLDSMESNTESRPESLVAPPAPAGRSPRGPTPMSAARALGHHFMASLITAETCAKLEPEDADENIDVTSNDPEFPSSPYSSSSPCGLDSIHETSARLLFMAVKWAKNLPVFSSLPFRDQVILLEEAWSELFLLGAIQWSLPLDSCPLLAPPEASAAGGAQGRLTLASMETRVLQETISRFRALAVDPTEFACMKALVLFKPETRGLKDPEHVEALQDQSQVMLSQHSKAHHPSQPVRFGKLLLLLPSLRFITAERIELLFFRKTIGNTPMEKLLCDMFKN
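Material: NR2E3–RetCOR corepressor complex / Incubation: Compound–protein incubation for 5 h at 4 °C / Dosing: compound at 4.8 µM, single dose / Detection: time-resolved FRET / Benchmarks: high control biotin, low control 0.6% DMSO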
NR1D1 modulator: modulators of Rev-erb alpha DNA binding, primary screen, biochemical, FITC-DNA, fluorescence polarization, uHTS; Nuclear receptor subfamily 1 group D member 1 (Homo sapiens), P20393; Rev-erbα–FITC-DNA binding, 90 min; activity, % at 10 µM; hit rate 0.79% among 370,000;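 active means activity above about 14%, limit read from the data; passing the limit was not always enough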;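 further: 0% = DMSO wells with 35 nM protein and 100% = DMSO wells with 750 nM protein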
NR2E3 ag-2: NR2E3 agonists in two-hybrid cells, primary screen, cell-based, luminescence, CHO-S, Gal4-NCOR/VP16-NR2E3 | luciferase | inhibition of corepressor binding, % at 3.98 µM | hit rate 0.35% among 360,000 | AID 602229, 2012;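 active means inhibition above the mean of all tested compounds plus 3 SD, cut at about 70% in these data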;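 further: 0% = DMSO with NR2E3 transfected cells and 100% = cells lacking NR2E3 construct; higher means lower luciferase signal from less NR2E3 corepressor binding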
PG9 Ab binder: binders of HIV-1 gp120 antibody PG9, primary screen, biochemical, TR-FRET; HIV-1 gp120 / PG9 antibody interaction; TR-FRET gp120-PG9 antibody binding; inhibition, % at 6.7 µM; hit rate 0.43% among 360,000; AID 624416, 2012; in the data active means inhibition above about 8.5%
SKN-1 block: suppressors of acrylamide-induced Pgst-4::GFP reporter in worms, primary screen, SKN-1 inhibitor project, whole organism, uHTS, GFP/RFP fluorescence ratio, strain VP596; C. elegans VP596 Pgst-4::GFP/RFP ratio, 24 h; AID 624304, 2012; hit rate 0.49% among 360,000; inhibition, % at 21.8 µM;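 active means interference check ratio from 0.5 to 1.5 plus GFP to RFP signal ratio inhibition reaching or exceeding a fixed threshold, cut at about 30% in these data, passing the limit was not always enough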
NR2E3 ag confirm-1: NR2E3 agonists, confirmation, biochemical, TR-FRET | shares compounds with NR2E3 ag-1 | cell-free NR2E3 corepressor release, 5 h | activation (reported as inhibition), % at 3.98 µM | hit rate 39% among 360; in the data active means activation above about 20%
PPARg-NCOR2 ctr: agonists of PPARg-NCOR2 corepressor interaction, counter-screen for NR2E3 agonist project, biochemical, TR-FRET; shares compounds with NR2E3 ag-1; TR-FRET PPARg-NCOR2 coregulator interaction; inhibition, % at 3.98 µM; hit rate 45% among 360; in the data active means inhibition above about 20%;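 further: 0% = DMSO vehicle and 100% = wells without protein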
NR2E3 ag confirm-2: NR2E3 agonist confirmation in cells, cell-based, luminescence, CHO-S two-hybrid. shares compounds with NR2E3 ag-2. CHO-S mammalian two-hybrid NR2E3-NCOR, luciferase luminescence. inhibition, % at 3.98 µM. hit rate 51% among 2,300;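 active means average inhibition above a cutoff equal to the mean inhibition of all tested compounds plus one SD, cut at about 70% in these data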;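 further: 0% = DMSO in NR2E3 cells and 100% = DMSO in cells lacking NR2E3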
VP16 counter: GAL4-VP16 reporter modulators, confirmation, counter-screen for NR2E3 agonist project, cell-based, luminescence, CHO-S, high throughput; CHO-S GAL4-VP16 luciferase reporter; hit rate 29% among 2,300; shares compounds with NR2E3 ag-2; AID 624379, 2012; inhibition, % at 3.98 µM;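 active means mean inhibition above a cutoff equal to the average over all tested compounds plus one standard deviation, cut at about 70% in these data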;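 further: luciferase from a UAS reporter driven by GAL4-VP16 transactivation; 0% = DMSO with VP16-transfected cells and 100% = DMSO with cells lacking VP16; higher means less reporter light so more repression of VP16 activity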
PG9 binder conf: binders of anti-gp120 antibody PG9, confirmation, biochemical, TR-FRET | shares compounds with PG9 Ab binder | TR-FRET PG9 antibody binding | inhibition, % at 6.7 µM | hit rate 90% among 1,500 | AID 651571, 2012; in the data active means inhibition above about 9%
PGV04 counter: binders of control antibody PGV04, counter-screen for PG9 antibody binder project, biochemical, TR-FRET, distinct HIV envelope site; shares compounds with PG9 Ab binder; TR-FRET PGV04 antibody-gp120 binding; inhibition, % at 6.7 µM; hit rate 95% among 1,500; AID 651604, 2012; in the data active means inhibition above about 9.5%
Active calls of the source: *; x = no result shown.

SMILES | MT1-MMP act inh | NR2E3 ag-1 | NR1D1 modulator | NR2E3 ag-2 | PG9 Ab binder | SKN-1 block | NR2E3 ag confirm-1 | PPARg-NCOR2 ctr | PG9 binder conf | PGV04 counter | others
CCOC(=O)c1ccc(S(=O)(=O)Nc2ccc3cn[nH]c3c2)cc1 | 5 | 1 | -3 | 62 | 0 | -5 | x | x | x | x | NR2E3 ag confirm-2=48;VP16 counter=56
Cc1ccc(C(=O)C2=C(O)C(=O)N(Cc3cccnc3)C2c2cccc(Oc3ccccc3)c2)o1 (stereo not given) | x | 52* | -3 | x | 48* | x | 45* | 41* | 47* | 54*
CCOC(=O)Cn1c(=S)[nH]c2c(oc3ccc(Cl)cc32)c1=O | 7 | 25* | 8 | -17 | 16* | 5 | 46* | 41* | 7 | 9.4*
Cc1ccc(C(=O)C2=C(O)C(=O)N(c3ncccn3)C2c2ccc(Cl)cc2)o1 (stereo not given) | -6 | 26* | -6 | 5 | 19* | 28 | 19 | 15 | 31* | 39*
Cc1ccc(NC(=O)c2cc(-c3ccc4c(c3)OCO4)on2)cc1 | 6 | 1 | 11 | -29 | 0 | 12 | x | x | x | x
CC(=O)NC(=S)Nc1ccc(-c2nc3ccc(C)cc3s2)cc1 | 11 | 4 | 12 | -141 | -1 | 4 | x | x | x | x
Cc1cc(N2C(=O)C(O)=C(C(=O)c3cc4ccccc4o3)C2c2cccc(Cl)c2)no1 (stereo not given) | 1 | 22* | -2 | 21 | 27* | -3 | 39* | 45* | 40* | 56*
C#CCNC(=O)C[C@H]1C[C@@]2(C(=O)OC)C(=C[C@H](C(C)(C)C)O[C@@H]2C)N(Cc2ccc(Cl)cc2Cl)C1=O | x | x | -2 | x | x | x | x | x | x | x
CCCOc1ccc(C2C(C(=O)c3cc4ccccc4o3)=C(O)C(=O)N2c2cc(C)on2)cc1 (stereo not given) | 1 | 15 | -6 | -20 | 6 | -14 | x | x | x | x
CCC(Sc1nc(-c2ccccc2)c(C#N)c(=O)[nH]1)C(=O)Nc1cc(C)on1 (stereo not given) | 3 | 27* | -1 | -12 | 28* | 13 | 20* | 42* | 36* | 45*
Cc1cc(N2C(=O)C(O)=C(C(=O)c3cc4ccccc4o3)C2c2ccc(Br)cc2)no1 (stereo not given) | -5 | 24* | -2 | -15 | 12* | -8 | 25* | 30* | 32* | 45*
Cc1nn(Cc2ccc(C(=O)NC(C)(C)C)o2)c(C)c1Br | -5 | -2 | 1 | 57 | -1 | 7 | x | x | x | x | NR2E3 ag confirm-2=61;VP16 counter=63
CCNc1nc(NCC)nc(-n2nc(C)cc2C)n1 | 4 | 1 | -1 | 55 | 1 | -5 | x | x | x | x | NR2E3 ag confirm-2=-5;VP16 counter=-8
O=C(CSc1nc2ccccc2c(=O)n1Cc1ccccc1)NCc1ccco1 | 5 | 31* | 8 | -11 | 20* | 5 | 4 | 12 | 21* | 25*
O=C(N[C@H](C(=O)N1CCC[C@H]1C(=O)NC1CCCC1)c1ccccc1)c1ccc(Cl)c(Cl)c1 | x | x | -5 | x | -1 | x | x | x | x | x
COC(=O)CSc1nc2cc(OC)ccc2cc1C#N | -7 | -2 | 7 | -196 | 2 | 9 | x | x | x | x
COc1ccc(S(=O)(=O)Nc2ccc(Cc3ccncc3)cc2)cc1C | -6 | 2 | x | 61 | x | 8 | x | x | x | x | NR2E3 ag confirm-2=47;VP16 counter=50
CSc1nc(-c2ccccc2)c(C#N)c(=O)[nH]1 | 2 | 22* | 1 | -29 | 15* | -1 | 22* | 25* | 22* | 35*
CSc1nc(N)nc(SCC(=O)c2ccc(C)cc2)c1C#N | 6 | 47* | 17 | -21 | 23* | -5 | 8 | 10 | 27* | 35*
O=C(C1=C(O)C(=O)N(CCCN2CCOCC2)C1c1ccc(Cl)cc1)c1cc2ccccc2o1 (stereo not given) | x | 30* | 0 | x | 20* | x | 28* | 21* | 24* | 30*
Cc1cc(C)cc(NC(=O)Nc2ccc(-n3ccc(C(F)(F)F)n3)cc2)c1 | 7 | -3 | -2 | 0 | 1 | 12 | x | x | x | x
Cc1cc(N2C(=O)C(O)=C(C(=O)c3cc4ccccc4o3)C2c2ccc(Cl)cc2)no1 (stereo not given) | -1 | 29* | 7 | 51 | 26* | 14 | 35* | 39* | 33* | 51* | NR2E3 ag confirm-2=88*;VP16 counter=59
O=C(C1=C(O)C(=O)N(CC2CCCO2)C1c1ccccc1F)c1ccco1 (stereo not given) | 2 | 36* | -2 | -16 | 9.8* | 6 | 13 | 12 | 16* | 20*
CCN(CC)CCCN1C(=O)C(O)=C(C(=O)c2cc3ccccc3o2)C1c1ccccn1 (stereo not given) | -3 | 22* | -7 | -7 | 25* | -9 | 24* | 24* | 55* | 72*
CSc1nnc(NC(=O)c2nc(S(=O)(=O)Cc3cccc(C)c3)ncc2Cl)s1 | -4 | 7 | -1 | 49 | 0 | 5 | x | x | x | x | NR2E3 ag confirm-2=47;VP16 counter=10
